The IC50 is the midpoint of a concentration-inhibition curve. What is called Papp is a coefficient for how fast a substance crosses the barrier. Broadly, the Emax is the maximal effect, on the per cent scale that the assay sets. A word on the fraction unbound: it is free concentration divided by total concentration. Higher therefore signals weak binding. The logP is a log measure of how a compound divides between an organic and an aqueous phase. Read a high logP as higher lipophilicity. As usually defined, the clearance is the volume of plasma or blood freed of the substance per unit of time. A higher clearance goes with a high capacity for elimination. As usually defined, the half-life is the time in which the quantity being followed falls by half. A low value points to fast loss.

The test system of data set [1] is Rattus norvegicus. In words: Antiinflammatory activity in rat assessed as inhibition of complete Freund's adjuvant-induced paw withdrawal threshold at 30 mg/kg, sc after 60 mins (reference value: 4.8%). The class given is functional. Conditions: 1 h, route subcutaneous. The gist of the method: (§1)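 Rat complete Freund's adjuvant hyperalgesia model. Compound was given subcutaneously at 10, 30 or 100 mpk. Paw withdrawal threshold was read at the 60 min timepoint and expressed as % reversal.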

Data set [2] concerns the target T1, Cannabinoid receptor 1 (Homo sapiens, UniProt P21554). In words: Agonist activity at human CB1 receptor expressed in CHOK1 cells assessed as inhibition of forskolin-induced cAMP production treated 15 mins before forskolin challenge measured after 1 hr by HTRF assay. The class given is functional, cell-based, CHO-K1. The gist of the method: (§2)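 CHO-K1 cells (1000 per well) expressing human or rat CB1 or CB2 were preincubated with compound for 15 min at room temperature. Forskolin was then added at its EC70 for 30 min at room temperature. cAMP was detected by HTRF (d2-cAMP plus anti-cAMP cryptate) after a final 1 h incubation at room temperature. Values are reported as IC50 with % Emax.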
(Cyclic AMP is a second messenger, typically raised through Gs and lowered through Gi signalling.)

The subject of a further data set is Plasma. In words: Drug level in rat complete Freund's adjuvant-induced inflammation model plasma at 30 mg/kg, sc. The format is ADME, organism-based. On the set-up: dose 30 mg/kg, route subcutaneous. The note with it: in vivo, read-out: Drug uptake. The gist of the method:
(§3)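 In the rat CFA hyperalgesia experiments, after 30 mpk subcutaneous dosing, compound levels (nM) were measured in plasma, brain homogenate and cerebrospinal fluid.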

The next data set relates to Cerebrospinal fluid. In words: Drug level in rat complete Freund's adjuvant-induced inflammation model cerebrospinal fluid at 30 mg/kg, sc. The format is ADME, organism-based. Set-up: dose 30 mg/kg, route subcutaneous. The note with it: in vivo, read-out: Drug uptake. In a few lines:
as §3

A further data set relates to Brain. In words: Drug level in rat complete Freund's adjuvant-induced inflammation model brain at 30 mg/kg, sc. The format is ADME, organism-based. On the set-up: dose 30 mg/kg, route subcutaneous. Conditions: in vivo, read-out: Drug uptake. In a few lines:
as §3

Data set [3] concerns the target T2, Cannabinoid receptor 2 (Rattus norvegicus, UniProt Q9QZN9).
T2 sequence (Q9QZN9 whole entry): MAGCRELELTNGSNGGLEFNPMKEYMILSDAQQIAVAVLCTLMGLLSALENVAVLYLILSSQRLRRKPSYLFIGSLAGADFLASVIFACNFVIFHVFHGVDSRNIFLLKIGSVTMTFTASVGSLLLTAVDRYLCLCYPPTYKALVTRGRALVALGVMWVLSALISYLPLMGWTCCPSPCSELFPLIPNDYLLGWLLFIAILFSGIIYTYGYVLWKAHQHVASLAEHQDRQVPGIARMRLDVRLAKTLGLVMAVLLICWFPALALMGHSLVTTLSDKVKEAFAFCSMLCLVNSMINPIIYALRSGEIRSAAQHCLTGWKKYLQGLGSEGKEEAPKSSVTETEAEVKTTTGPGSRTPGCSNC
In words: Agonist activity at rat CB2 receptor expressed in CHOK1 cells assessed as inhibition of forskolin-induced cAMP production treated 15 mins before forskolin challenge measured after 1 hr by HTRF assay. The class given is functional, cell-based, CHO-K1. The gist of the method: as §2

Data set [4] concerns Rattus norvegicus. In words: Antiinflammatory activity in rat assessed as inhibition of complete Freund's adjuvant-induced paw withdrawal threshold at 100 mg/kg, sc after 60 mins (reference value: 4.8%). The class given is functional. The note with it: 1 h, route subcutaneous. The gist of the method:
as §1

The target of data set [5] is Cannabinoid receptor 1 (Rattus norvegicus, UniProt P20272). In words: Agonist activity at rat CB1 receptor expressed in CHOK1 cells assessed as inhibition of forskolin-induced cAMP production treated 15 mins before forskolin challenge measured after 1 hr by HTRF assay. The format is functional, cell-based, CHO-K1. The gist of the method: as §2
Sequence of Cannabinoid receptor 1 (Rattus norvegicus, UniProt P20272) (P20272 whole entry): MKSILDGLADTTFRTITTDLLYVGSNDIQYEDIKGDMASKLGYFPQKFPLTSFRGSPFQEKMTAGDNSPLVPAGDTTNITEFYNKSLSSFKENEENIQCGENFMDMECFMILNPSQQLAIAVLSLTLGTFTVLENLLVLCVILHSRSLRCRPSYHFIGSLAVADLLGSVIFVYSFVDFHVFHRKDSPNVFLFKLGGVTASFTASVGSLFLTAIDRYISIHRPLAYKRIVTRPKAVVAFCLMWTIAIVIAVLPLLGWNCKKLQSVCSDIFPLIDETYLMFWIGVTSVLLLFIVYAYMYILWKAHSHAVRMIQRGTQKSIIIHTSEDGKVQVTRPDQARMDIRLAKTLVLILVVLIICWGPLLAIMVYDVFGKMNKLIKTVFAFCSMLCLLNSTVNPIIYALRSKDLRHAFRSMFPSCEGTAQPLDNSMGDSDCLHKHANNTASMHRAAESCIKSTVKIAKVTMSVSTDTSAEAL
In data set [6] the target is T3, Cannabinoid receptor 2 (Homo sapiens, UniProt P34972). In words: Agonist activity at human CB2 receptor expressed in CHOK1 cells assessed as inhibition of forskolin-induced cAMP production treated 15 mins before forskolin challenge measured after 1 hr by HTRF assay. The format is functional, cell-based, CHO-K1. The gist of the method: as §2
T3 sequence (P34972 whole entry): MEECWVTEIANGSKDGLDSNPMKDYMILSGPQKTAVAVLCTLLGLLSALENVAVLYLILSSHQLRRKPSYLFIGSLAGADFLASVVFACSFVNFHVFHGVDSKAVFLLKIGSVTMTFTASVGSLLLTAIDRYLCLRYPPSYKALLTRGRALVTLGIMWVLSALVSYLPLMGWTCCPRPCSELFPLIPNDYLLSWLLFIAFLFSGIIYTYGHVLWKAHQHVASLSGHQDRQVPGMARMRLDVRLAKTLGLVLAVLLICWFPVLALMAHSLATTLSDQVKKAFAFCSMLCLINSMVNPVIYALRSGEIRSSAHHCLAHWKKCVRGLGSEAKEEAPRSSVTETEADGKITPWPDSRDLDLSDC
The subject of data set [7] is Rattus norvegicus. In words: Antiinflammatory activity in rat assessed as inhibition of complete Freund's adjuvant-induced paw withdrawal threshold at 10 mg/kg, sc after 60 mins (reference value: 4.8%). The format is functional. The note with it: 1 h, route subcutaneous. The gist of the method:
as §1

For data set [8], the system named is Rattus norvegicus. In words: Antiinflammatory activity in rat assessed as inhibition of complete Freund's adjuvant-induced paw withdrawal threshold at 30 mg/kg, sc after 60 mins (reference value: 11%). The class given is functional. The note with it: 1 h, route subcutaneous. In a few lines:
as §1

Data set [9] is filed under the species Rattus norvegicus.
In data set [10] the target is Cannabinoid receptor 1 (Rattus norvegicus) (UniProt P20272). In words: Agonist activity at rat CB1 receptor expressed in CHOK1 cells assessed as inhibition of forskolin-induced cAMP production treated 15 mins before forskolin challenge measured after 1 hr by HTRF assay relative to control. The format is functional, cell-based. Conditions: CHO-K1. In a few lines: (§4)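 CHO-K1 cells (1000 per well) expressing human or rat CB1 or CB2 were preincubated with compound at room temperature for 15 min. Forskolin at EC70 was then added for a further 30 min at room temperature. cAMP was read by HTRF (d2-cAMP plus anti-cAMP-cryptate, final 1 h at room temperature). IC50 and % Emax were reported.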
Sequence of Cannabinoid receptor 1 (Rattus norvegicus) (P20272 whole entry): as the sequence (P20272 whole entry) above

Data set [11] has as its target T3, Cannabinoid receptor 2. In words: Agonist activity at human CB2 receptor expressed in CHOK1 cells assessed as inhibition of forskolin-induced cAMP production treated 15 mins before forskolin challenge measured after 1 hr by HTRF assay relative to control. The format is functional, cell-based. Conditions: CHO-K1. The gist of the method: as §4
Data set [12] addresses T1, Cannabinoid receptor 1. In words: Agonist activity at human CB1 receptor expressed in CHOK1 cells assessed as inhibition of forskolin-induced cAMP production treated 15 mins before forskolin challenge measured after 1 hr by HTRF assay relative to control. Conditions: CHO-K1. The format is functional, cell-based. The gist of the method:
as §4

The target in data set [13] is T4, Cannabinoid receptor 2 (Rattus norvegicus) (UniProt Q9QZN9).
T4 sequence (whole entry): T2 sequence (Q9QZN9 whole entry)
In words: Agonist activity at rat CB2 receptor expressed in CHOK1 cells assessed as inhibition of forskolin-induced cAMP production treated 15 mins before forskolin challenge measured after 1 hr by HTRF assay relative to control. The format is functional, cell-based. Conditions: CHO-K1. In a few lines:
as §4

The subject of data set [14] is Rattus norvegicus. In words: Antiinflammatory activity in sc dosed rat assessed as inhibition of complete Freund's adjuvant-induced paw withdrawal threshold after 60 mins. The format is functional, organism-based. The gist of the method:
as §1

Data set [15] in a line: Fraction unbound in rat plasma. The format is ADME, cell-free.
The nature of data set [16]: Distribution coefficient, log P of the compound. The note with it: octanol/water. The format is physicochemical.
The species named for a further data set is Homo sapiens. In words: Selectivity ratio of IC50 for human CB1 receptor to IC50 for human CB2 receptor.
Data set [17] is described as follows: Clearance in rat at 2 mg/kg, iv. The class given is ADME, organism-based. On the set-up: dose 2 mg/kg, route intravenous. The note with it: in vivo.
A short description of data set [18]: Half life in rat at 2 mg/kg, iv. The note with it: in vivo. The format is ADME, organism-based. Set-up: dose 2 mg/kg, route intravenous.
The species named for data set [19] is Rattus norvegicus. In words: animal or person. The note with it: sc, 1 h, read-out: INH.

Where only a bound is given, the exact number is not on record here.

T1 sequence (P21554 whole entry): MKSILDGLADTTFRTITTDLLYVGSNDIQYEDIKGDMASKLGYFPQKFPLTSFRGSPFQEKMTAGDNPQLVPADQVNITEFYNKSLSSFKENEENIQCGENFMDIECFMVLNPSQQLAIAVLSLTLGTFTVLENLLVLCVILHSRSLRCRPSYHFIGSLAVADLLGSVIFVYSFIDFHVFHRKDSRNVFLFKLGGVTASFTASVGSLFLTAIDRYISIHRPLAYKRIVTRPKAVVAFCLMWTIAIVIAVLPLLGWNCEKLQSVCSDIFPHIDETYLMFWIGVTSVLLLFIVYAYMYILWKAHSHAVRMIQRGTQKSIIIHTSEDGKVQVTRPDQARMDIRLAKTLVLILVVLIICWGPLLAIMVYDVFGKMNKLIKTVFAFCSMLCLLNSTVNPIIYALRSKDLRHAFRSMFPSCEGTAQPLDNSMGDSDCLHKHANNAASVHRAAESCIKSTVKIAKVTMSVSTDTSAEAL

For the compound `Cc1ccc(C(=O)N2CC[C@@](O)(c3ccccc3)[C@@H]3CCCC[C@@H]32)cn1` [listing 1 of 2 here], the inhibition in vivo at 30 mg/kg with Rattus norvegicus [1] was 53.6%. Also, the IC50 on Cannabinoid receptor 1 [2] was 5.02 µM; at Cannabinoid receptor 2 [3] it was 0.0063 µM; on Cannabinoid receptor 1 [5] it was 1.89 µM; on Cannabinoid receptor 2 [6], 0.0073 µM. Besides, the concentration worked out at 4.2 µM in the data set on Plasma, 0.223 µM in the data set with Cerebrospinal fluid and 3.2 µM in the data set on Brain. For the same compound, the inhibition in vivo at 100 mg/kg in the data set on Rattus norvegicus [4] stood at 76.4%. The inhibition in vivo at 10 mg/kg with Rattus norvegicus [7] is 28.2%.

As to `CN1CCOC[C@H]1C(=O)N1CC[C@@](O)(c2ccccc2)[C@@H]2CCCC[C@@H]21`, in the data set with Rattus norvegicus [8], the inhibition in vivo at 30 mg/kg amounted to 3.3%. In addition, the IC50 on Cannabinoid receptor 1 [2] was over 17 µM; at Cannabinoid receptor 2 [3] it was 0.081 µM; on Cannabinoid receptor 1 [5], over 17 µM; on Cannabinoid receptor 2 [6], 0.016 µM. Moreover, the results for the concentration in the data set with Plasma, with Cerebrospinal fluid and in the data set with Brain were 6.6 µM, 1.5 µM and 9.8 µM, respectively. For the same compound, the Papp in the data set filed under Rattus norvegicus [9] was 39 ×10⁻⁶ cm/s. The Emax in data set [10] amounted to 8%; at Cannabinoid receptor 2 [11] it was 101%; at Cannabinoid receptor 1 [12], 11%; in data set [13], 98%.

`Cc1ccc(C(=O)N2CC[C@@](O)(c3ccccc3)[C@@H]3CCCC[C@@H]32)cn1` [listing 2 of 2 here] returned a Papp in the data set listed under Rattus norvegicus [9] of 36 ×10⁻⁶ cm/s. Moreover, the Emax in data set [10] came to 94%; at Cannabinoid receptor 2 [11], 103%; on Cannabinoid receptor 1 [12], 78%; in data set [13], 119%. Further, the inhibition entry with Rattus norvegicus [14] is “Dose-dependent effect”.

With `CN1CCOCC1C(=O)N1CC[C@@](O)(c2ccccc2)[C@@H]2CCCC[C@@H]21` (mixture of isomers), the half-maximal inhibitory concentration (IC50) on Cannabinoid receptor 1 [2] is over 17 µM; at Cannabinoid receptor 2 [6], 0.03 µM. In data set [15], this compound returned a fraction unbound of 0.34. Besides, at Cannabinoid receptor 2 [11], the Emax is 100%. Moreover, in data set [16], the logP is 2.28.

Take `O=C(c1ccc2[nH]ccc2c1)N1CC[C@@](O)(c2ccccc2)[C@@H]2CCCC[C@@H]21` (racemic): the IC50 at Cannabinoid receptor 1 [2] was found to be 1 µM; at Cannabinoid receptor 2 [6], 0.0014 µM. The Emax at Cannabinoid receptor 2 [11] is 104%; at Cannabinoid receptor 1 [12], 91%. In addition, in the data set listed under Homo sapiens, the Ratio IC50 stood at 716.

For `O=C(c1cccc2[nH]cnc12)N1CC[C@@](O)(c2ccccc2)[C@@H]2CCCC[C@@H]21` (racemic), the results for the IC50 on Cannabinoid receptor 1 [2] and on Cannabinoid receptor 2 [6] were over 17 µM and 0.035 µM, respectively. In addition, the Emax at Cannabinoid receptor 2 [11] was 101%; at Cannabinoid receptor 1 [12] it was 53%. Moreover, the Ratio IC50 in the data set listed under Homo sapiens was over 486.

Turning to `O=C(c1cccc2[nH]ncc12)N1CC[C@@](O)(c2ccccc2)[C@@H]2CCCC[C@@H]21` (racemic), the IC50 on Cannabinoid receptor 1 [2] was over 17 µM; on Cannabinoid receptor 2 [6] it was 0.004 µM. Further, the fraction unbound in data set [15] came out at 0.048. Besides, the Emax at Cannabinoid receptor 2 [11] stood at 102%; at Cannabinoid receptor 1 [12], 15%. The clearance in data set [17] came to 70 mL/min/kg. The Ratio IC50 in the data set filed under Homo sapiens was over 4000. In data set [18], this compound gave a half-life of 25.8 min.

For the compound `Cc1ccc(C(=O)N2CC[C@@](O)(c3ccccc3)[C@@H]3CCCC[C@@H]32)cn1` (racemic), the IC50 was over 17 µM at Cannabinoid receptor 1 [2] and 0.014 µM on Cannabinoid receptor 2 [6]. In data set [15], this compound displayed a fraction unbound of 0.15. This compound displayed a logP in data set [16] of 2.26.

For `COc1ccc2cc([C@H](C)C(=O)O)ccc2c1` [NAPROXEN], in the data set listed under Rattus norvegicus [19], the inhibition in vivo at 20 mg/kg stood at 23.9%.

Values taken from ChEMBL document CHEMBL1765069, “Decahydroquinoline amides as highly selective CB2 agonists: role of selectivity on in vivo efficacy in a rodent model of analgesia” (Bioorg Med Chem Lett, 2011).
